According to ChEMBL document CHEMBL1275484, “Rifampin and rifaximin resistance in clinical isolates of Clostridium difficile” (Antimicrob Agents Chemother, 2008):
Values after ≈ are worked out from the molar mass of the structure shown.

How the values were obtained:
Assay type in all cases: functional
Clostridioides difficile [1] = assay: Antimicrobial activity against Clostridium difficile isolate 60 by Etest
Summary of the method: (§1)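 Rifampin Etest strips were run on brucella blood agar following the manufacturer's instructions to give an MIC. Clinical isolates were typed by HindIII REA.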

Clostridioides difficile [2] = assay: Antimicrobial activity against Clostridium difficile isolate 10 by Etest
Summary of the method: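 Rifampin MIC by Etest strip on brucella blood agar, run per the strip maker's instructions. Isolates were HindIII REA-typed clinical C. difficile.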

Clostridioides difficile [3] = assay: Antimicrobial activity against Clostridium difficile isolate 31 by agar dilution method
Summary of the method: (§2)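 MIC by CLSI reference agar dilution for anaerobes, with endpoints read per M11-A7 and C. difficile […] as control. Rifaximin was dissolved in methanol, diluted in 0.1 M phosphate buffer pH 7.4 plus 0.45% SDS, and tested at 0.0009–256 μg/ml. Rifampin was dissolved in methanol, diluted in water, and tested at 0.00001–256 μg/ml.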

Clostridioides difficile [4] = assay: Antimicrobial activity against Clostridium difficile isolate 59 by agar dilution method
Summary of the method: (§3)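 CLSI reference agar dilution method for anaerobes, with endpoints read per guideline M11-A7. Rifaximin was dissolved in methanol, diluted in 0.1 M phosphate buffer (pH 7.4) with 0.45% SDS, and tested at 0.0009–256 μg/ml. Rifampin was dissolved in methanol, diluted in water, and tested at 0.00001–256 μg/ml. C. difficile ATCC […] served as control. Isolates were typed by HindIII REA.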

Clostridioides difficile [5] = assay: Antimicrobial activity against rifaximin-resistant Clostridium difficile isolate 64 expressing RpoB H502R mutant by agar dilution method
Summary of the method: as §2, with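 “MICs were found” for “MIC”, “by the” for “by”, “dilution method” for “dilution”, “with” for “plus”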

Clostridioides difficile [6] = assay: Antimicrobial activity against Clostridium difficile isolate 32 by agar dilution method; summary of the method: as §2
Clostridioides difficile [7] = assay: Antimicrobial activity against Clostridium difficile isolate 48 by Etest; summary of the method: as §1
Clostridioides difficile [8] = assay: Antimicrobial activity against Clostridium difficile isolate 40 by agar dilution method; summary of the method: as §3
Clostridioides difficile [9] = assay: Antimicrobial activity against Clostridium difficile isolate 7 by Etest
Summary of the method: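 Rifampin MIC by Etest on brucella blood agar, run per the strip manufacturer's instructions, against clinical isolates typed by HindIII REA.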

Clostridioides difficile [10] = assay: Antimicrobial activity against Clostridium difficile isolate 58 by agar dilution method; summary of the method: as §3
Clostridioides difficile [11] = assay: Antimicrobial activity against Clostridium difficile isolate 3 by agar dilution method; summary of the method: as §2

`CO[C@H]1/C=C/O[C@@]2(C)Oc3c(C)c(O)c4c(O)c(c(/C=N/N5CCN(C)CC5)c(O)c4c3C2=O)NC(=O)/C(C)=C\C=C\[C@H](C)[C@H](O)[C@@H](C)[C@@H](O)[C@@H](C)[C@H](OC(C)=O)[C@@H]1C` [RIFAMPIN] was tested. Which MIC (Clostridioides difficile [1]) did it give?
Its MIC is under 2 ng/mL.

And the MIC (Clostridioides difficile [2])?
Its MIC is 16 ng/mL (≈ 19.4 nM).

What about the MIC (Clostridioides difficile [3]) of the same molecule?
Its MIC is 0.9 ng/mL (≈ 1.09 nM).

And the MIC (Clostridioides difficile [4])?
The MIC was 0.9 ng/mL (≈ 1.09 nM).

What about the MIC (Clostridioides difficile [5]) of the same molecule?
The MIC was over 256000 ng/mL.

What about the MIC (Clostridioides difficile [6]) of the same molecule?
The MIC was 0.9 ng/mL (≈ 1.09 nM).

What about the MIC (Clostridioides difficile [7]) of the same molecule?
The MIC was under 2 ng/mL.

What about the MIC (Clostridioides difficile [8]) of the same molecule?
The MIC was 0.9 ng/mL (≈ 1.09 nM).

And the MIC (Clostridioides difficile [9])?
The MIC was under 2 ng/mL.

What about the MIC (Clostridioides difficile [10]) of the same molecule?
The MIC was 0.9 ng/mL (≈ 1.09 nM).

And the MIC (Clostridioides difficile [11])?
Its MIC is 0.06 ng/mL (≈ 0.0729 nM).
